This data set relates to MS2 coat protein. Put plainly: apparent Kd, MS2 coat protein; higher = weaker binding; RNA-MaP array; FMN 200 µM where present. In outline: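 In 100 mM Tris-HCl pH 7.5, 80 mM KCl, 4 mM MgCl2, BSA, DTT, yeast tRNA and Tween-20, SNAP-549-labelled MS2 coat protein was titrated from 0.7 or 1.5 nM, doubling to 3 µM, over designs transcribed by stalled E. coli RNA polymerase on Illumina sequencing-chip clusters. This was done first without ligand, then with ligand held constant. After green signal was normalised to red-channel RNA signal and control-cluster median Fmax, the apparent Kd was taken as the median of filtered per-cluster binding-curve fits.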

The mark [1] stands for this setting: designed as: OFF switch for flavin mononucleotide, no ligand.
[2] abbreviates: ligand present: flavin mononucleotide, designed as: OFF switch for flavin mononucleotide.
Where [3] appears, read: designed as: ON switch for flavin mononucleotide, no ligand.
The mark [4] stands for this setting: ligand present: flavin mononucleotide, designed as: ON switch for flavin mononucleotide.

The record followed here is the EternaBench riboswitch data.

A word on the apparent Kd: it is the concentration giving half-maximal binding under the conditions of the assay.

For the sequence “UGUCGGAGCAGAGGAUAUACAUGAGGAUCACCCAUGUAAUAAAGUGAAGCCUGGAAACGGGCAAUGUAGAAGGCUGCUCCGACA”, the “apparent Kd” value under setting [1] is 11.3 nM and the “apparent Kd” value under setting [2] is 87.8 nM.
Consider “AACGGAAUGUAGAAGGGUGACAUGAGGAUCACCCAUGUUCACAUGCGUAUUAAAGUAUGUGAACCACAGGAUAUACUGUCCGUG”, for which the “apparent Kd” value is, setting by setting: under setting [3], 56.8 nM; under setting [4], 130 nM.
Consider “UUUACAUGAGGAUCACCCAUGUUUUGAAAGAUUAGUUUUGGUGAGGAUAUACAUGAUAAAGAAUUGUAGAAGGCACUGGGUACA”, for which the “apparent Kd” value runs as follows: under setting [3], 45.4 nM; under setting [4], 28.6 nM.
For the sequence “GCCGGGUCAGGAUAUGGGCCCGGGCCCGAAAGGGCCCGGGCCCAGAAGGGACAUGAGGAUCACCCAUGUCCGGC”, the “apparent Kd” value reads like this: under setting [1], 19.5 nM; under setting [2], 16.5 nM.
“CAUUAAUUGAUUAUUGUAUUUAUACAGGAUAUGUAACAUGAGGAUCACCCAUGUAUACAUGGGAAACAGAAGGGUAUUUAUAGA”: the “apparent Kd” value under setting [1] was 31.9 nM and the “apparent Kd” value under setting [2] was found to be 25.6 nM.
As to “AAGUAGGGAGGAUAUACAUGGAUAUACAUUCAUGUGGACCUACAUGAGGAUCACCCAUGUAGAAGGCCCUAAUA”, the “apparent Kd” value is, setting by setting: under setting [1], 37.1 nM; under setting [2], 43.5 nM.
Turning to “GUACUGUAGUGAGGAUAUACGAGAUCGAUAGAUCGGCGAUCCAUUUAUACAUGAGGAUCACCCAUGUAGAAGGCACUUCAGUAC”, the “apparent Kd” value under setting [1] worked out at 5.62 nM and the “apparent Kd” value under setting [2] turned out to be 56.6 nM.
On to “GUGGUCAGACAUGAGGAUCACCCAUGUGGAAUAAAUAACAGACAGGAUAUUAAAUAUAGGAUAUAUAAGAAGGGUCGAUUGGUG”, for which the “apparent Kd” value runs as follows: under setting [3], 91.1 nM; under setting [4], 91.6 nM.
“AUUGUUUUCAUAGGAUAUUGACAUUUAUUUAUUCAAGAAGGAUGAUUACAUGAGGAUCACCCAUGUUAUUAUGGAUUAACUAGU”: the “apparent Kd” value runs as follows: under setting [1], 23.7 nM; under setting [2], 43.2 nM.
For the sequence “ACAUGAGGAUCACCCAUGUUAAACGAGGAUAUUUGACUGCACAUGAGGUUCGCCCAUGUCCUGCCGAAGAAGGUGUGAAUAAUU”, the “apparent Kd” value stood at 17.6 nM under setting [3] and 13.5 nM under setting [4].
For the sequence “CAGGUAGACUGAGGAUAUACAAAAGACCUAGUCUAUCUAGGUCAAAUCACAUGAGGAUCACCCAUGUAGAAGGCAGUCUGCCUG”, the “apparent Kd” value reads like this: under setting [1], 16.8 nM; under setting [2], 27.3 nM.
On to “GGAGCUCCCAUUAACAUGAGGAUCACCCAUGUCAAAAGACAUGAGGAUAUGGUACCUAAUUGGUACCAGAAGGCAUGGAGCUCC”, for which the “apparent Kd” value runs as follows: under setting [3], 1180 nM; under setting [4], 107 nM.
Regarding “GCGAAUUAGUGAGGAUAUACAUAAUUUAUAACUGUAGAAGGCACAAACCUCAAGACAUGAGGAUCACCCAUGUGGUAUUACGCU”, the “apparent Kd” value is, setting by setting: under setting [1], 112 nM; under setting [2], 281 nM.
Take “CGCCUCGUGUCGAACAUGAGGAUCACCCAUGUAAUGGGCACCGAGGAUAUCCCGCUGGCGUUAUGGGAGAAGGCGGUGGAUUUA”: the “apparent Kd” value is, setting by setting: under setting [1], 45 nM; under setting [2], 131 nM.
“AAGAAACAUGAGGAUCACCCAUGUAAAUUCAAGAGAGGAUAUCGUACAUGGAAGAUUCAACGAGAAGGCUCUAGAA”: the “apparent Kd” value was 36.5 nM under setting [3] and 18.4 nM under setting [4].
Regarding “GUCCGGAGGGAGAAGGGCUAGGAGGUCCAGCUUAUGUGUGUUGCAACAUGAGGAUCACCCAUGUAGCAGGAUAUCCCUUGUACA”, the “apparent Kd” value is, setting by setting: under setting [1], 52.1 nM; under setting [2], 219 nM.
On to “AGUUGGCGAGGAUAUACAUGAGGAUCACCCAUGUGAAAUAUAAGAGUGAGGAAGAAAAGUAGAAGGCGCUGACA”, for which the “apparent Kd” value by setting is: under setting [1], 99.8 nM; under setting [2], 130 nM.
For the sequence “AACGUCGAAGGAUAUACAUGAGGAUCACCCAUGUGGGACCUGUAGUCUCACCCAUCGUGUAGAAGGUUGAGGCA”, the “apparent Kd” value by setting is: under setting [1], 32.2 nM; under setting [2], 29.7 nM.
As for “GCGUGGAUAGCAGGAUAUAUGUUUCCUACAUGAGGAUCACCCAUGUAGGUGAUCAGCCGAGAAAAGUAGAAGGGCUAUCCAUGC”, the “apparent Kd” value amounted to 16 nM under setting [3] and 13.4 nM under setting [4].
For the sequence “AGUACAUCAGGAUAUACAUGGAAGAUCAUUAUGACCCAUCUACAUGAGGAUCACCCAUGUAGAAGGGAUGUACA”, the “apparent Kd” value amounted to 24.6 nM under setting [1] and 16.9 nM under setting [2].
With “ACAAGAUCAGGAUAUACAUGAGGAUCACCCAUGUGUAUCAAAAGGGAACUUUCUUAAUGUAGAAGGGAUCUUGU”, the “apparent Kd” value by setting is: under setting [1], 14.7 nM; under setting [2], 22.3 nM.
The matching figures for “GGAUGCAAGGAGAAGGGCUACUGGUUGAAACCUGCGGCCUCUGGAACAUGAGGAUCACCCAUGUAGCAGGAUAUCCUUACGUGA”: 233 nM and 32.8 nM.
Consider “UUGGACGUCGUAGGAUAUGUAGGAUAUUCCUACAUGAGGAUCACCCAUGUUGACAUGGAAGAAGGACAGAGGGACGAUGUCCAU”, for which the “apparent Kd” value was found to be 454 nM under setting [3] and 11.6 nM under setting [4].
For “GUGUACAGAGGAUAUACAGGAGCUAGGAAACUAGCAACUUCACAUGAGGAUCACCCAUGUAGAAGGCUGUACAC”, the “apparent Kd” value under setting [1] was 15.3 nM and the “apparent Kd” value under setting [2] was 49.7 nM.
Turning to “GGAACUUAGGGAGGAUAUAGGCGACAUGAGGAUCACCCAUGUACGGAGGGCUCUUCCCGUGUUCACUAGAAGGCCCAUGUUACC”, the “apparent Kd” value stood at 19.4 nM under setting [1] and 75 nM under setting [2].
For the sequence “AAGGAUAGAGGAUAUACAUAGAUACAGAUUCGUGUAGAACUACAUGAGGAUCACCCAUGUAGAAGGCUAUCCUA”, the “apparent Kd” value reads like this: under setting [1], 16.8 nM; under setting [2], 46 nM.
As for “CGAUAAAGGUGAGGAUAUGAGAAUAGAAAGAAAUCAGAAGGCACACAUGAGGAUCACCCAUGUGAGUUCUCGAGAUUACAUGGU”, the “apparent Kd” value under setting [1] is 15.5 nM and the “apparent Kd” value under setting [2] turned out to be 17.9 nM.
Turning to “UGAUCGAGAGAUCUUAGAUUCUGGUAGGAUAUACAUUAUAAAAGCUUUACAUGAGGAUCACCCAUGUAGAAGGACUAGAGUCUA”, the “apparent Kd” value under setting [2] came to 7.92 nM.
Take “UAAUUAAGUGUGAGGAUAUGCUGGUCCUUGGAUCAGCAGAAGGCACAUGAGGAUCACCCAUGUAAAUUAUUUAU”: the “apparent Kd” value runs as follows: under setting [1], 103 nM; under setting [2], 437 nM.
Regarding “GGACCGUGCAGAGUUGGCGGUCGGCAGGAUAUGACAUGAGGAUCACCCAUGUGAACUCCAUUGGGUCAGAAGGGCCACGACACA”, the “apparent Kd” value amounted to 17.6 nM under setting [1] and 78 nM under setting [2].
Consider “AGCGGAUUGUAGAAGGGUGACAUGAGGAUCACCCAUGUUCAAAUGCGAUUUACGGUAAUUGAUCCACAGGAUAUACAGUCCGAG”, for which the “apparent Kd” value runs as follows: under setting [3], 905 nM; under setting [4], 178 nM.
“UAUUAUGUUCGAGGAUAUCCGCGAUGCCGACCAGGAGAAGGCGAACAUGAGGAUCACCCAUGUUAUAGAUGACCGGUUACCAAA”: the “apparent Kd” value under setting [1] stood at 23.8 nM and the “apparent Kd” value under setting [2] is 41.2 nM.
For the sequence “GGUAUUCGAGGAUAUCGCAAACGAGACAUGAGGAUCACCCAUGUCCCUCAUGCUUGUCGGCGAGAAGGCGACAAGC”, the “apparent Kd” value under setting [1] amounted to 14.8 nM and the “apparent Kd” value under setting [2] was 17.7 nM.
As to “AUGCUUCACACAGGAUAUACAUGAGGAUCACCCAUGUGUCCAAAGUAGCCGACACGAGCUACGCGGUAGAAGGGUGUGAAGCAU”, the “apparent Kd” value reads like this: under setting [1], 18.6 nM; under setting [2], 52.2 nM.
On to “UGUUACUAGGGAGGAUAUGGGAAGAUACAUGAGGAUCACCCAUGUUUAAGAAUGCCGAGAGGCAACUAGAAGGCCCUAGUACCU”, for which the “apparent Kd” value is, setting by setting: under setting [3], 354 nM; under setting [4], 23.1 nM.
On to “AGUGUCAUCGAGAAGGCCUCAACAUGAGGAUCACCCAUGUUGCAAAAUGGGAGGAUAUCGCGCGUUAAAAUACGUUUCGUAGCA”, for which the “apparent Kd” value stood at 42.4 nM under setting [3] and 16.7 nM under setting [4].
